Fewer inactive variants are shown than the library holds.

Here are results for 167 variants from the RNAGym collection of RNA variant scans (doi:10.1126/science.aae0568).

The labels stand for the following.
B1: tRNA (parent)
chain: GUUCCGUUGGCGUAAUGGUAACGCGUCUCCCUCCUAAGGAGAAGACUGCGGGUUCGAGUCCCGUACGGAACG

Variants of B1 are the subject of the data set. In words: yeast fitness relative to wild type (ratio to wild type); higher = fitter; tRNA-Arg(CCU), competitive growth, 37 C, YPD. In a few lines:
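Changes in genotype frequencies gave Darwinian fitness relative to wild type. Frequencies were read by 100-nucleotide paired-end sequencing of gene amplicons before and after pooled Saccharomyces cerevisiae strains, carrying tRNA-Arg(CCU) gene variants at the native locus, were competed in YPD at 37°C for 24 hours in six replicates. A genotype was kept only with ≥ 100 starting reads, and estimates < 0.5 were set to 0.5.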
Regarding C5U A42U C55U A69C, the yeast fitness was at most 0.5.

With C5G U16A C27G A42C A65C, the yeast fitness was at most 0.5.

For the variant C5G U16C G39C A57U, the yeast fitness is at most 0.5.

On to C5G U13C C24U, for which the yeast fitness is at most 0.5.

Consider C5U A14C A15U G17A U26C A42U A45C, for which the yeast fitness amounted to 0.508.

With C5G G41C A45U, the yeast fitness stood at 0.583.

C5G U13C C62U: the yeast fitness amounted to 0.602.

In the case of C5U C11G C34U A42C C61A A70U, the yeast fitness is at most 0.5.

With C5G G56A, the yeast fitness was 0.975.

For the variant C5G G68C A69G, the yeast fitness came out at 0.54.

Take C5U C11A A20C C22G C30U C31G C61A: the yeast fitness worked out at 0.543.

On to C5U A20C G39C G58A, for which the yeast fitness is at most 0.5.

For C5U A37C G50C, the yeast fitness was at most 0.5.

As to C5G U47A, the yeast fitness was determined as 0.731.

For the variant C5U C11A A21G G23C U64A, the yeast fitness is at most 0.5.

Regarding C5G U16A C29U A40U G52A A65C, the yeast fitness is at most 0.5.

As for C5G U53G A65G, the yeast fitness was at most 0.5.

Turning to C5U A15U C31U A43U C49U, the yeast fitness was at most 0.5.

As for C5G U13G A20U, the yeast fitness was at most 0.5.

On to C5U A21U G68A, for which the yeast fitness is at most 0.5.

Take C5G U53C A65C: the yeast fitness was at most 0.5.

Regarding C5G U13C A21C G68U, the yeast fitness is at most 0.5.

On to C5U A15C, for which the yeast fitness came to 0.763.

With C5G U35A C49A G51C, the yeast fitness is at most 0.5.

As for C5U A65C G68A, the yeast fitness turned out to be 0.681.

Turning to C5U A21G A57C, the yeast fitness came to 0.562.

Regarding C5U A14C A69C, the yeast fitness was at most 0.5.

As to C5U A14U U32A U54C C55U, the yeast fitness is at most 0.5.

On to C5G U19C U35A A43C, for which the yeast fitness was at most 0.5.

With C5U A14G A40G, the yeast fitness came to 0.648.

As to C5G U13C C22G C33A, the yeast fitness amounted to 0.635.

Take C5G U7A A20G U47G G50C G51C: the yeast fitness was at most 0.5.

In the case of C5U A14G A65U G67A, the yeast fitness turned out to be 0.689.

With C5U A65U G67A, the yeast fitness was 0.921.

As for C5U A14U G17C A36U, the yeast fitness was at most 0.5.

Consider C5G U35A, for which the yeast fitness amounted to 0.615.

Turning to C5G U35G A43G C49U G63A A65U, the yeast fitness is at most 0.5.

For C5U A15G C22G G41A A45U U47A C62U A69U, the yeast fitness is at most 0.5.

With C5U A43G G48A, the yeast fitness was determined as 0.678.

C5G U8C C11A U26C U35C G50C G52A: the yeast fitness worked out at 0.634.

With C5U A14U G17C C33U G52C G63A, the yeast fitness was at most 0.5.

Regarding C5G U16A A43G G63U, the yeast fitness amounted to 0.524.

C5G U54C: the yeast fitness worked out at 0.814.

Consider C5U A14G G67A, for which the yeast fitness worked out at 0.642.

Take C5U A21U C30G G58C: the yeast fitness is at most 0.5.

As to C5G U13A C30U, the yeast fitness turned out to be 0.56.

Take C5U C11A A14C C33G: the yeast fitness was at most 0.5.

As to C5G G39A G52A A70G, the yeast fitness is at most 0.5.

On to C5G U7A A42C, for which the yeast fitness is at most 0.5.

Take C5U A43C C49U G50A: the yeast fitness is at most 0.5.

Take C5U A14C: the yeast fitness was found to be 0.593.

As to C5G G51C A57U C60U, the yeast fitness is at most 0.5.

For C5G G41C C61U, the yeast fitness is at most 0.5.

For C5U A20U G50A U59C, the yeast fitness was 0.544.

Consider C5G U16A, for which the yeast fitness came to 0.959.

As to C5U A37C G52C, the yeast fitness was at most 0.5.

Take C5U A14C A21C U53G A57C: the yeast fitness is at most 0.5.

Regarding C5G U19G C22U U32C A65C C66U, the yeast fitness is at most 0.5.

As for C5G U13G, the yeast fitness amounted to 0.703.

As to C5G G48C A69U, the yeast fitness was 0.587.

Turning to C5G U7G A57G, the yeast fitness is at most 0.5.

In the case of C5U A14C G41C A43C, the yeast fitness was at most 0.5.

For the variant C5U C11A A45G, the yeast fitness was 0.537.

As for C5G U8C G18C C61U A65C, the yeast fitness was at most 0.5.

Turning to C5G U7G C33A, the yeast fitness is 0.519.

Turning to C5U A14G A21U A36U G48C C55U, the yeast fitness was 0.627.

As for C5U A14U U16A, the yeast fitness is at most 0.5.

Turning to C5U A14G C33G A40G, the yeast fitness is at most 0.5.

For the variant C5G U53C C55A A57G, the yeast fitness was at most 0.5.

For the variant C5G U8G C11G, the yeast fitness came out at 0.509.

With C5U A15U G17C U26C, the yeast fitness is at most 0.5.

For the variant C5G U7A A20C C46U, the yeast fitness is at most 0.5.

Take C5G U13C U35C: the yeast fitness was at most 0.5.

As for C5G U47A G58A, the yeast fitness amounted to 0.567.

As to C5U A21U, the yeast fitness was found to be 0.766.

Turning to C5U A21C, the yeast fitness was 0.897.

C5G G63A A69C: the yeast fitness worked out at 0.614.

For C5G U32A G48C C62U, the yeast fitness was at most 0.5.

As to C5G U8G A43C G48A, the yeast fitness was 0.547.

For C5G U19C U32C, the yeast fitness stood at 0.766.

On to C5G U26C A42G A57G A70G, for which the yeast fitness is at most 0.5.

Turning to C5G U26C C55G U59A U64G, the yeast fitness is at most 0.5.

Regarding C5U A42C C60G, the yeast fitness was at most 0.5.

Consider C5U C11A U13C C24G C30G C46U, for which the yeast fitness worked out at 0.629.

For C5U C11G C33G, the yeast fitness was at most 0.5.

With C5G U7C U54A C61U, the yeast fitness worked out at 0.557.

As to C5U A37U C61U, the yeast fitness stood at 0.623.

Consider C5G U54C G56C G58A, for which the yeast fitness is at most 0.5.

With C5U A20U U26A C49A A57C C62U, the yeast fitness was at most 0.5.

For C5U A37U A42U A69U, the yeast fitness was at most 0.5.

With C5G U19A A45C, the yeast fitness turned out to be 0.779.

As for C5U A45U C46G C60A, the yeast fitness was determined as 0.597.

As to C5G U64G C66U, the yeast fitness is 0.593.

For the variant C5U A37G G56C A65C, the yeast fitness was at most 0.5.

Consider C5U A69C, for which the yeast fitness worked out at 0.865.

In the case of C5G U35A A40G, the yeast fitness is at most 0.5.

Take C5G U16A C29U A40U: the yeast fitness came out at 0.523.

Regarding C5U A21U C30G C66A, the yeast fitness came to 0.552.

As to C5U A14C C62A, the yeast fitness was 0.504.

Regarding C5U A45U C62G G63A, the yeast fitness was at most 0.5.

As for C5G U7C C11G A40G A57U, the yeast fitness was found to be 0.542.

For C5U A45U C46G, the yeast fitness was at most 0.5.

On to C5U A21U C33U G50A, for which the yeast fitness turned out to be 0.65.

Take C5U A70G: the yeast fitness came to 1.01.

Turning to C5U A70U, the yeast fitness worked out at 0.98.

For C5U A15U G25A C29U C31U C34U, the yeast fitness is at most 0.5.

For C5U C11G C49U C61A, the yeast fitness was at most 0.5.

Consider C5G U8C A20G A43U G51A A65C, for which the yeast fitness is at most 0.5.

Turning to C5U A45G C62U, the yeast fitness turned out to be 0.994.

For C5U A40U A42G A57C, the yeast fitness is at most 0.5.

Take C5U A14G A65G: the yeast fitness stood at 0.69.

In the case of C5U A21G C29U A45U, the yeast fitness was 0.538.

For C5U A43U G50U, the yeast fitness was 0.657.

Turning to C5U A15U G63A A70U, the yeast fitness came to 0.807.

For C5U A43U C66U, the yeast fitness was 0.68.

For C5G U53G C60A, the yeast fitness was at most 0.5.

For C5G U7G C33A A70U, the yeast fitness was 0.57.

With C5G G44A A69U, the yeast fitness turned out to be 0.646.

As to C5U A21C C31G C66U, the yeast fitness is 0.528.

On to C5U A37C A43C A45C, for which the yeast fitness is at most 0.5.

As to C5U A20U A45C C60U C61A, the yeast fitness was at most 0.5.

With C5G U59G G63A, the yeast fitness was found to be 0.526.

Consider C5G G51A, for which the yeast fitness stood at 0.78.

With C5G G51C, the yeast fitness was 0.761.

For C5U A20C U53A, the yeast fitness is 0.544.

As for C5U A14C A21C C33U G56A, the yeast fitness is at most 0.5.

As to C5U A36G C55G, the yeast fitness was at most 0.5.

Regarding C5U C11G U13C A15U U32A U35G C55A C61G, the yeast fitness is at most 0.5.

Consider C5G U16A C29U A40U A65C, for which the yeast fitness is at most 0.5.

C5G U19C C24U: the yeast fitness worked out at 0.684.

As for C5U A20C G23C C24U C31U U64C, the yeast fitness was at most 0.5.

C5U A43U C49U: the yeast fitness was 0.555.

On to C5G U7C C11G A40G A57U A70U, for which the yeast fitness was at most 0.5.

With C5G G44A C55G, the yeast fitness is 0.527.

Regarding C5G U26G C34G A40C C46U C49G, the yeast fitness came out at 0.558.

On to C5G U54C C55G, for which the yeast fitness was at most 0.5.

As to C5U A65U, the yeast fitness was 0.999.

C5U A65C: the yeast fitness stood at 0.922.

For the variant C5G U13A A65G, the yeast fitness turned out to be 0.603.

Turning to C5G G63C, the yeast fitness was 0.626.

For the variant C5G G63A, the yeast fitness stood at 0.843.

C5U A14C A70U: the yeast fitness is at most 0.5.

As for C5U C11A C24G C27G A36U G38C U53G, the yeast fitness was at most 0.5.

With C5U A42G G51C G56A, the yeast fitness is 0.698.

As for C5U A20C C27U G39A G56A G58C, the yeast fitness was at most 0.5.

With C5U A21U A37C C61A A65C, the yeast fitness is at most 0.5.

With C5U A14G U26C, the yeast fitness came out at 0.662.

Consider C5G U8C C27G C33G U35A, for which the yeast fitness was at most 0.5.

With C5G G44C C49U U59G, the yeast fitness was at most 0.5.

Regarding C5G U8A A20C A43C C46A, the yeast fitness is at most 0.5.

Regarding C5G U8C A15G G18C C62U, the yeast fitness was at most 0.5.

For C5G G48C C49U U54G C55U C66A, the yeast fitness was 0.604.

Turning to C5U A43U G44A C46A, the yeast fitness is at most 0.5.

Regarding C5G U13C A21C A70C, the yeast fitness is at most 0.5.

As to C5G G48A C62G A69U, the yeast fitness was found to be 0.768.

C5U C11A C24G C27G A36U G38C A70C: the yeast fitness is at most 0.5.

Consider C5U A20U C30U G63A, for which the yeast fitness was at most 0.5.

Consider C5U C11G C29G C46U, for which the yeast fitness was at most 0.5.

As to C5U A37C C61G, the yeast fitness was at most 0.5.

For C5U A37C C61U, the yeast fitness amounted to 0.627.

Regarding C5U A42U, the yeast fitness turned out to be 0.838.

Regarding C5U C11A C34G, the yeast fitness was at most 0.5.

As to C5G U35C C49G, the yeast fitness was at most 0.5.

C5G G58A: the yeast fitness was 0.957.

As for C5U A21G G39C, the yeast fitness was 0.515.

On to C5U A20G U35C A37G, for which the yeast fitness was at most 0.5.

Turning to C5U A20U U28G U32G C34G, the yeast fitness is at most 0.5.
